Results pooled from the literature.
Compare with care: the assays were run in different laboratories.
Target: Serine/threonine-protein kinase Nek2 (NEK2, Homo sapiens, UniProt P51955)
Sequence (P51955 1-445, as in one of the studies): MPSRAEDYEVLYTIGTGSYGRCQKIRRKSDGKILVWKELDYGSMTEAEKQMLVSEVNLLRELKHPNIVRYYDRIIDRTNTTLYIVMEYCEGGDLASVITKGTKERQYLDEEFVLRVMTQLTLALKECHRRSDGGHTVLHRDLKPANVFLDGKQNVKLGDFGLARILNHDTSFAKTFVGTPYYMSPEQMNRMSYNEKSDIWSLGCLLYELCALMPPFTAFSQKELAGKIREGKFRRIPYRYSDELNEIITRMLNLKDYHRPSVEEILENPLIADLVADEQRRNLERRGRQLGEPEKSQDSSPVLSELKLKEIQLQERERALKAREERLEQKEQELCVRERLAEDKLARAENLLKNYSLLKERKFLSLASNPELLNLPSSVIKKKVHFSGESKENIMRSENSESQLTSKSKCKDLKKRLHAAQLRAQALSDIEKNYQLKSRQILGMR

| SMILES | assay | conditions | quantity | result |
| --- | --- | --- | --- | --- |
| O=c1[nH]c2ccccc2n1C1CCN(Cc2ccc(-c3[nH]c4cc5ncnc5cc4nc3-c3ccccc3)cc2)CC1 | cell-free assay | 0.5 µM | remaining signal | 96.8% |
| Cn1cc(-c2cccc(N3CCc4c(sc5c4CC(C)(C)C5)C3=O)c2CO)cc(Nc2ccncn2)c1=O | enzyme activity, inhibitor | 1 µM | inhibition | 4% |
| COc1ncccc1-c1cnn2ccc(N3CCN(C(=O)OC(C)C)CC3)nc12 | binding, competition with immobilised ligand | 1 µM | remaining binding | 86% |
| Cn1cncc1[C@](O)(COc1ccc(C#N)cc1-c1ccc(OC(F)(F)F)cc1)c1ccc(C#N)cc1 | cell-free assay, competition with immobilised ligand | 1 µM | remaining binding | 100% |
| Cc1nn(C)cc1-c1nc2c(N3CCN(Cc4ccc(Cl)cc4)CC3)c(Cl)cnc2[nH]1 | binding, competition with immobilised ligand | 1 µM | remaining binding | 100% |
| N#CC1(c2ccccn2)CCN(Cc2cc(C(=O)O)c(=O)n3ccccc23)CC1 | cell-free assay, competition with immobilised ligand | 1 µM | remaining binding | 100% |
| C#Cc1n[nH]c2c(-c3cn([C@@H](C)c4ccccc4)c(=O)[nH]c3=O)cc(F)cc12 | enzyme activity, inhibitor | 0.1 µM | inhibition | 0.5% |
| COc1cc(Nc2ncc(F)c(Nc3ccc4c(n3)NC(=O)C(C)(C)O4)n2)cc(OC)c1OC | binding, competition with immobilised ligand | 10 µM | inhibition | 83% |
| Cn1cc(-c2cc(F)cc(N3CCn4c(cc5c4CCCC5)C3=O)c2CO)cc(Nc2ccc(N3CCN(C4COC4)CC3)cn2)c1=O | enzyme activity, inhibitor | 0.1 µM | inhibition | 10% |
| C#Cc1n[nH]c2c(-c3cn(C(C)c4ccccn4)c(=O)[nH]c3=O)cc(F)cc12 (stereo not drawn) | enzyme activity, inhibitor | 1 µM | inhibition | -4.6% |
| CC(C)(C)c1cc(C=C(C#N)C#N)cc(Br)c1O | enzyme activity, inhibitor | 0.5 µM | remaining activity | 96% |
| Nc1ncc(-c2nc(N3CCOCC3)nc(N3CCOCC3)n2)c(C(F)F)n1 | binding, competition with immobilised ligand | 10 µM | remaining binding | 87% |
